system: HCT-116; assay: Growth inhibition of human HCT116 cells; format: functional; conditions: not given

| Compound | GI50 |
| --- | --- |
| COc1cc(O)cc2cc3oc(C)cc(=O)c3c(OC)c12 [COMANTHERIN] | > 100 µM |

same assay, conditions: read-out: Log LC50 (the source's name) (converted)

| Compound | CC50 |
| --- | --- |
| COc1cc(O)cc2cc3oc(C)cc(=O)c3c(OC)c12 [COMANTHERIN] | > 100 µM |

same assay, conditions: read-out: Log TGI (converted)

| Compound | TGI |
| --- | --- |
| COc1cc(O)cc2cc3oc(C)cc(=O)c3c(OC)c12 [COMANTHERIN] | > 100 µM |

system: NCI-H522; assay: Growth inhibition of human NCI-H522 cells; format: functional; conditions: not given

| Compound | GI50 |
| --- | --- |
| COc1cc(O)cc2cc3oc(C)cc(=O)c3c(OC)c12 [COMANTHERIN] | > 100 µM |

same assay, conditions: read-out: Log LC50 (the source's name) (converted)

| Compound | CC50 |
| --- | --- |
| COc1cc(O)cc2cc3oc(C)cc(=O)c3c(OC)c12 [COMANTHERIN] | > 100 µM |

same assay, conditions: read-out: Log TGI (converted)

| Compound | TGI |
| --- | --- |
| COc1cc(O)cc2cc3oc(C)cc(=O)c3c(OC)c12 [COMANTHERIN] | > 100 µM |

system: CCRF-CEM; assay: Growth inhibition of human CCRF-CEM cells; format: functional; conditions: not given

| Compound | GI50 | LC50 |
| --- | --- | --- |
| COc1cc(O)cc2cc3oc(C)cc(=O)c3c(OC)c12 [COMANTHERIN] | 2.09 µM | > 100 µM |

same assay, conditions: read-out: Log TGI (converted)

| Compound | TGI |
| --- | --- |
| COc1cc(O)cc2cc3oc(C)cc(=O)c3c(OC)c12 [COMANTHERIN] | > 100 µM |

system: SF-295; assay: Growth inhibition of human SF295 cells; format: functional; conditions: not given

| Compound | GI50 | LC50 |
| --- | --- | --- |
| COc1cc(O)cc2cc3oc(C)cc(=O)c3c(OC)c12 [COMANTHERIN] | > 100 µM | > 100 µM |

same assay, conditions: read-out: Log TGI (converted)

| Compound | TGI |
| --- | --- |
| COc1cc(O)cc2cc3oc(C)cc(=O)c3c(OC)c12 [COMANTHERIN] | > 100 µM |

system: OVCAR-8; assay: Growth inhibition of human OVACAR8 cells; format: functional; conditions: not given

| Compound | GI50 | LC50 |
| --- | --- | --- |
| COc1cc(O)cc2cc3oc(C)cc(=O)c3c(OC)c12 [COMANTHERIN] | > 100 µM | > 100 µM |

same assay, conditions: read-out: Log TGI (converted)

| Compound | TGI |
| --- | --- |
| COc1cc(O)cc2cc3oc(C)cc(=O)c3c(OC)c12 [COMANTHERIN] | > 100 µM |

system: M14; assay: Growth inhibition of human M14 cells; format: functional; conditions: not given

| Compound | GI50 | LC50 (50% lethal concentration) |
| --- | --- | --- |
| COc1cc(O)cc2cc3oc(C)cc(=O)c3c(OC)c12 [COMANTHERIN] | > 100 µM | > 100 µM |

same assay, conditions: read-out: Log TGI (converted)

| Compound | TGI |
| --- | --- |
| COc1cc(O)cc2cc3oc(C)cc(=O)c3c(OC)c12 [COMANTHERIN] | > 100 µM |

system: not listed separately; assay: Inhibition of 1,10-phenanthroline-induced HIF1 activation in T47D cells by TK-luciferase assay; format: cell-based; conditions: Homo sapiens
Outline: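 HIF-1 reporter (pHRE-TK-Luc) assays in transfected PC-3 or T47D cells; HIF-1 induced by hypoxia or by the hypoxia mimetic 1,10-phenanthroline (10 μM); compounds at half-log concentrations; luciferase activity measured; IC50 from experiments in triplicate.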

| Compound | IC50 |
| --- | --- |
| COc1cc(O)cc2cc3oc(C)cc(=O)c3c(OC)c12 [COMANTHERIN] | 2.7 µM |

system: RXF 393; assay: Growth inhibition of human RXF393 cells; format: functional; conditions: not given

| Compound | GI50 | LC50 |
| --- | --- | --- |
| COc1cc(O)cc2cc3oc(C)cc(=O)c3c(OC)c12 [COMANTHERIN] | > 100 µM | > 100 µM |

same assay, conditions: read-out: Log TGI (converted)

| Compound | TGI |
| --- | --- |
| COc1cc(O)cc2cc3oc(C)cc(=O)c3c(OC)c12 [COMANTHERIN] | > 100 µM |

system: OVCAR-5; assay: Growth inhibition of human OVACAR5 cells; format: functional; conditions: not given

| Compound | GI50 | LC50 |
| --- | --- | --- |
| COc1cc(O)cc2cc3oc(C)cc(=O)c3c(OC)c12 [COMANTHERIN] | > 100 µM | > 100 µM |

same assay, conditions: read-out: Log TGI (converted)

| Compound | TGI |
| --- | --- |
| COc1cc(O)cc2cc3oc(C)cc(=O)c3c(OC)c12 [COMANTHERIN] | > 100 µM |

system: TK-10; assay: Growth inhibition of human TK10 cells; format: functional; conditions: not given

| Compound | GI50 | LC50 |
| --- | --- | --- |
| COc1cc(O)cc2cc3oc(C)cc(=O)c3c(OC)c12 [COMANTHERIN] | > 100 µM | > 100 µM |

same assay, conditions: read-out: Log TGI (converted)

| Compound | TGI |
| --- | --- |
| COc1cc(O)cc2cc3oc(C)cc(=O)c3c(OC)c12 [COMANTHERIN] | > 100 µM |

system: not listed separately; assay: Growth inhibition of human OVACAR3 cells; format: functional; conditions: not given

| Compound | GI50 |
| --- | --- |
| COc1cc(O)cc2cc3oc(C)cc(=O)c3c(OC)c12 [COMANTHERIN] | > 100 µM |

same assay, conditions: read-out: Log LC50 (the source's name) (converted)

| Compound | CC50 |
| --- | --- |
| COc1cc(O)cc2cc3oc(C)cc(=O)c3c(OC)c12 [COMANTHERIN] | > 100 µM |

same assay, conditions: read-out: Log TGI (converted)

| Compound | TGI |
| --- | --- |
| COc1cc(O)cc2cc3oc(C)cc(=O)c3c(OC)c12 [COMANTHERIN] | > 100 µM |

system: NCI-H226; assay: Growth inhibition of human NCI-H226 cells; format: functional; conditions: not given

| Compound | GI50 |
| --- | --- |
| COc1cc(O)cc2cc3oc(C)cc(=O)c3c(OC)c12 [COMANTHERIN] | > 100 µM |

same assay, conditions: read-out: Log LC50 (the source's name) (converted)

| Compound | CC50 |
| --- | --- |
| COc1cc(O)cc2cc3oc(C)cc(=O)c3c(OC)c12 [COMANTHERIN] | > 100 µM |

same assay, conditions: read-out: Log TGI (converted)

| Compound | TGI |
| --- | --- |
| COc1cc(O)cc2cc3oc(C)cc(=O)c3c(OC)c12 [COMANTHERIN] | > 100 µM |

system: KM12; assay: Growth inhibition of human KM12 cells; format: functional; conditions: not given

| Compound | GI50 |
| --- | --- |
| COc1cc(O)cc2cc3oc(C)cc(=O)c3c(OC)c12 [COMANTHERIN] | > 100 µM |
